The record followed here is ChEMBL document CHEMBL3400107, “Synthesis, structure-activity relationships, and anticonvulsant activities of 2-amino-4H-pyrido[3,2-e][1,3]thiazin-4-one derivatives as orally active AMPA receptor antagonists” (Bioorg Med Chem, 2015).

Data set [1] relates to Neuron. Nature of the data set: Inhibition of kainate-induced neurotoxicity in primary rat hippocampal neurons at 10 uM after 24 hrs by LDH assay. In kind it is functional. The essentials:
(§1)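 Hippocampal cultures from embryonic day 18–20 Wistar rats, used after 8 or 9 days in vitro. Compounds added together with 300 µM kainate. Neuronal injury measured 24 h later as LDH release into the medium. Values are IC50 (concentration for 50% inhibition) or percent inhibition at 10 µM.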

Data set [2] has as its system Neuron. Nature of the data set: Inhibition of kainate-induced neurotoxicity in primary rat hippocampal neurons after 24 hrs by LDH assay. In kind it is functional, cell-based. The essentials: as §1
The next data set concerns Mus musculus. Nature of the data set: Anticonvulsant activity in po dosed ICR mouse assessed as protection from maximal electroshock-induced seizure measured after 60 mins post dose. The settings on record: 1 h. The data set is classed as functional. The essentials: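 Compounds given orally to mice; 60 min later corneal electroshock applied (50 mA, 0.2 s, 50 Hz). Protection scored as absence of tonic extension. ED50 calculated by probit method, with 95% confidence intervals.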

Data set [3] can be described thus: Volume of distribution at steady state in rat at 1 mg/kg, iv. The data set is classed as ADME, organism-based. Details: dose 1 mg/kg, route intravenous. The settings on record: in vivo, read-out: Vdss.
Data set [4] can be described thus: Cmax in rat at 1 mg/kg, po. In kind it is ADME, organism-based. Details: dose 1 mg/kg, route oral. The conditions noted are these: in vivo.
The nature of data set [5]: Oral bioavailability in rat at 1 mg/kg. In kind it is ADME, organism-based. The settings on record: in vivo.
Data set [6] in a line: Tmax in rat at 1 mg/kg, po. The data set is classed as ADME, organism-based. Details: dose 1 mg/kg, route oral. The settings on record: in vivo.
Data set [7] is described as follows: Total clearance in rat at 1 mg/kg, iv. The data set is classed as ADME, organism-based. The arrangement: dose 1 mg/kg, route intravenous. The settings on record: in vivo.
Data set [8] can be described thus: AUC(infinity) in rat at 1 mg/kg, po. The arrangement: time infinity, dose 1 mg/kg, route oral. The conditions noted are these: plasma. The data set is classed as ADME, organism-based.
Data set [9] in a line: Half life in rat at 1 mg/kg, iv. The arrangement: dose 1 mg/kg, route intravenous. The conditions noted are these: in vivo. The data set is classed as ADME, organism-based.
Data set [10] in a line: Half life in rat at 1 mg/kg, po. The arrangement: dose 1 mg/kg, route oral. The data set is classed as ADME, organism-based. The conditions noted are these: in vivo.
A short description of data set [11]: AUC(infinity) in rat at 1 mg/kg, iv. The data set is classed as ADME, organism-based. The arrangement: time infinity, dose 1 mg/kg, route intravenous. The conditions noted are these: plasma.

In turn, `CN(c1ccccc1)c1nc(=O)c2cccnc2s1` yielded an inhibition at 10 µM with Neuron [1] of 43%. On the same count and under the same terms, the figure for `CN(c1cccnc1)c1nc(=O)c2cccnc2s1` is 18%. Regarding `CN(c1nc(=O)c2cccnc2s1)C1CCCCC1`, in the data set on Neuron [1], 10 µM produced 16% inhibition. The same measure, in the same setting: the figure for `Cc1ccccc1N(C)c1nc(=O)c2cccnc2s1` is 4%.

`Cc1ccc(N(C)c2nc(=O)c3cccnc3s2)cc1` gave an IC50 in the data set with Neuron [2] of 10000 nM. Regarding `CN(c1ccc(F)cc1)c1nc(=O)c2cccnc2s1`, the ED50 in the data set with Mus musculus worked out at 15.3 mg/kg. For the same compound, the IC50 in the data set on Neuron [2] was 7200 nM.

For `CN(c1ccc(Cl)cc1)c1nc(=O)c2cccnc2s1`, the ED50 in the data set with Mus musculus came out at 7.4 mg/kg. Further, the Vd in data set [3] amounted to 1.18 L/kg. The same compound showed a Cmax in data set [4] of 425 ng/mL. Besides, the bioavailability in [5] turned out to be 87.1%. Besides, the Tmax in data set [6] is 15 min. Also, in data set [7], the clearance is 30.8 mL/min/kg. In addition, the AUC(0-inf) in data set [8] is 472 ng·h/mL; in [11], 542 ng·h/mL. The values for the half-life in [9] and in [10] were 26.4 min and 34.8 min, respectively. The compound also yielded a half-maximal inhibitory concentration (IC50) with Neuron [2] of 2000 nM. With `CN(c1ccc(Br)cc1)c1nc(=O)c2cccnc2s1`, the ED50 with Mus musculus was found to be 23.1 mg/kg. In the data set with Neuron [2], this compound displayed an IC50 of 1000 nM.

In turn, `CN(c1ccc(C(F)(F)F)cc1)c1nc(=O)c2cccnc2s1` registered an IC50 with Neuron [2] of 2000 nM. For `COc1ccc(N(C)c2nc(=O)c3cccnc3s2)cc1`, the concentration for half-maximal inhibition (IC50) in the data set on Neuron [2] came out at 3400 nM. For the compound `CN(c1ccc(OC(F)(F)F)cc1)c1nc(=O)c2cccnc2s1`, the ED50 in the data set on Mus musculus is 25.2 mg/kg. In the data set with Neuron [2], this compound showed an IC50 of 2100 nM.

Consider `CN(c1ccc([N+](=O)[O-])cc1)c1nc(=O)c2cccnc2s1`, for which at 10 µM the inhibition in the data set with Neuron [1] was 38%. Still for that read-out and setting: the result for `CN(c1ccc(N)cc1)c1nc(=O)c2cccnc2s1` reads 19%; that for `CCOC(=O)c1ccc(N(C)c2nc(=O)c3cccnc3s2)cc1`, 29%; that for `CN(c1ccc(C(=O)O)cc1)c1nc(=O)c2cccnc2s1`, 0%. The same measure, in the same setting: the figure for `CN(c1ccc(C2CCCCC2)cc1)c1nc(=O)c2cccnc2s1` is 29%. `CN(c1ccc2c(c1)CCC2)c1nc(=O)c2cccnc2s1` gave an IC50 with Neuron [2] of 1300 nM. The compound `CN(c1ccc2sccc2c1)c1nc(=O)c2cccnc2s1` had an IC50 in the data set on Neuron [2] of 400 nM. With `CCN(c1cccc(OC)c1)c1nc(=O)c2cccnc2s1`, the IC50 in the data set with Neuron [2] is 3800 nM.

As for `CCN(c1ccc(OC)cc1)c1nc(=O)c2cccnc2s1`, in the data set with Neuron [2], the IC50 worked out at 2800 nM. Consider `CCN(c1ccc(OC)c(OC)c1)c1nc(=O)c2cccnc2s1`, for which testing at 10 µM in the data set with Neuron [1] gave an inhibition of 25%. Regarding `CCN(c1ccc2c(c1)OCO2)c1nc(=O)c2cccnc2s1`, in the data set with Mus musculus, the 50% effective dose (ED50) worked out at 38.9 mg/kg. In the data set with Neuron [2], this compound returned an IC50 of 400 nM. In turn, `CCN(c1ccc2c(c1)OCCO2)c1nc(=O)c2cccnc2s1` registered an IC50 with Neuron [2] of 600 nM.

In the case of `CN(c1ccc(Cl)cc1)c1nc(=O)c2ccccc2s1`, the IC50 in the data set on Neuron [2] is 6500 nM.

On to `CN(c1ccc(Cl)cc1)c1nc(=O)c2sccc2s1`, for which, in the data set with Neuron [2], the IC50 was determined as 5400 nM. In the data set with Neuron [1], `CN(c1ccc(Cl)cc1)c1nc(=O)c2ccncc2s1` came in with an inhibition at 10 µM of 4%. Still for that read-out and setting: the result for `CN(c1ccc(Cl)cc1)c1nc(=O)c2cnccc2s1` reads 2%. For `Cc1ccc2c(=O)nc(N(C)c3ccc(Cl)cc3)sc2n1`, in the data set on Neuron [1], testing at 10 µM gave an inhibition of 0%.

`CN(c1ccc(Cl)cc1)c1nc(=O)c2ccccc2o1` gave an inhibition at 10 µM in the data set with Neuron [1] of 28%.

In the case of `Cl.O=c1[nH]c2cc(-n3ccnc3)c([N+](=O)[O-])cc2[nH]c1=O`, the 50% effective dose (ED50) in the data set on Mus musculus was more than 100 mg/kg. Compound `C=CCN(c1ccc(C)cc1)c1nc(=O)c2cccnc2s1` showed a half-inhibitory concentration (IC50) in the data set on Neuron [2] of 9000 nM.

Take `CN(Cc1ccccc1)c1nc(=O)c2cccnc2s1`: in the data set on Neuron [1], the inhibition at 10 µM was determined as 0%. Still for that read-out and setting: the result for `CN(c1ccsc1)c1nc(=O)c2cccnc2s1` reads 28%. Take `CC(=O)N1N=C(c2ccc(N)cc2)c2cc3c(cc2C[C@H]1C)OCO3` [TALAMPANEL]: the ED50 in the data set on Mus musculus stood at 4.2 mg/kg. The same compound showed an IC50 with Neuron [2] of 6000 nM.

As a reminder, the inhibition is the percentage by which the read-out fell short of the control. The term IC50 denotes the concentration that gives 50% inhibition. High values mean weaker potency in that assay, low ones greater potency in that assay. Usually ED50 stands for the midpoint of the dose-response relation. As a reminder, the Cmax is the highest concentration seen after dosing. Broadly, the bioavailability is dose-corrected exposure relative to a reference, in per cent. A lower bioavailability goes with poor availability. One may read the Tmax as the time at which the peak concentration occurs. As a reminder, the clearance is the rate of elimination divided by the concentration. Read a low clearance as a low capacity for elimination. As a reminder, the AUC(0-inf) is total exposure, with the tail of the curve extrapolated. A low value points to low exposure. As usually defined, the half-life is the time in which the quantity being followed falls by half.
